Here are results for 18 compounds from ChEMBL document CHEMBL4359896, “Chromenone derivatives as a versatile scaffold with dual mode of inhibition of HIV-1 reverse transcriptase-associated Ribonuclease H function and integrase activity” (Eur J Med Chem, 2019).

By IC50 is commonly meant the concentration that inhibits the measured activity by half. A low value points to greater potency in that assay. The inhibition is the percentage by which the read-out fell short of the control. Higher therefore signals strong suppression. By residual activity is commonly meant what remains of the control signal, in per cent.

Each structure is given as a SMILES string.

Test [1] deals with T1, Human immunodeficiency virus type 1 integrase (Human immunodeficiency virus 1, UniProt Q7ZJM1). Nature of the test: Inhibition of LEDGF/p75-dependent full length HIV-1 integrase expressed in Escherichia coli BL21(DE3) cells preincubated for 1 hr further incubated for 90 mins with biotin-labeled donor DNA and target DNA by HTRF assay. For orientation: In TR-FRET formats the signal depends on donor and acceptor labels being close together.
T1 sequence (Q7ZJM1 whole entry): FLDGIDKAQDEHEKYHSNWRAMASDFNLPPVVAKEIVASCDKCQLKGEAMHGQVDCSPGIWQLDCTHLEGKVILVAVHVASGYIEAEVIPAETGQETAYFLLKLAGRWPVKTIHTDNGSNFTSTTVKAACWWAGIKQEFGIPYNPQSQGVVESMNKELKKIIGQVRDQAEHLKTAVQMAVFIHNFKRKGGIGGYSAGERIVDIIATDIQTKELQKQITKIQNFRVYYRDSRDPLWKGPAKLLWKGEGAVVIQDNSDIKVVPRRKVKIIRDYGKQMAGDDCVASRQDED

The target of test [2] is Human immunodeficiency virus type 1 reverse transcriptase (Human immunodeficiency virus 1, UniProt Q72547). Description: Inhibition of His6-tagged HIV-1 reverse transcriptase RNase H using 5'-GTTTTCTTTTCCCCCCTGAC-3'-Fluorescein-labeled RNA/5'-CAAAAGAAAAGGGGGGACUG-3'-Dabcyl-labeled DNA as susbtrate incubated for 1 hr by fluorescence based assay.
Test [3] deals with Human immunodeficiency virus type 1 integrase (Human immunodeficiency virus 1) (UniProt Q7ZJM1).
Sequence of Human immunodeficiency virus type 1 integrase (Human immunodeficiency virus 1) (Q7ZJM1 as listed by the source): as the sequence (Q7ZJM1 whole entry) above
Test [4] is described as follows: Inhibition of His-tagged HIV-1 integrase interaction with HIV-1 FLAG-tagged LEDGF/p75 expressed in Escherichia coli BL21(DE3) cells incubated for 30 mins followed by LEDGF addition measured after 4 hrs by HTRF assay. Also on record: species or system Human immunodeficiency virus 1.
Test [5] concerns Human immunodeficiency virus 1. Nature of the test: Inhibition of His-tagged HIV-1 integrase interaction with HIV-1 FLAG-tagged LEDGF/p75 expressed in Escherichia coli BL21(DE3) cells at 100 uM incubated for 30 mins followed by LEDGF addition measured after 4 hrs by HTRF assay relative to control.
The target in test [6] is T1, Human immunodeficiency virus type 1 integrase. Description: Inhibition of subunit exchanging activity of His and Flag-tagged HIV-1 integrase expressed in Escherichia coli BL21(DE3) cells after 2.5 hrs by HTRF assay.
Test [7] has as its target Human immunodeficiency virus type 1 integrase (Human immunodeficiency virus 1) (UniProt Q7ZJM1). Description: Inhibition of LEDGF/p75-dependent full length HIV-1 integrase expressed in Escherichia coli BL21(DE3) cells at 100 uM preincubated for 1 hr further incubated for 90 mins with biotin-labeled donor DNA and target DNA by HTRF assay relative to control. In outline: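 Added 9 nM biotinylated donor DNA, 50 nM Cy5 acceptor DNA and 50 nM LEDGF/p75. Incubation 90 min at 37 °C, then 4 nM europium-streptavidin added. HTRF read (excitation 314 nm, emission 668/620 nm).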

Test [8] addresses Human immunodeficiency virus type 1 reverse transcriptase (Human immunodeficiency virus 1) (UniProt Q72547). Description: Residual activity of His-tagged HIV-1 reverse transcriptase RNase H at 100 uM using 5'-GTTTTCTTTTCCCCCCTGAC-3'-Fluorescein-labeled RNA/5'-CAAAAGAAAAGGGGGGACUG-3'-Dabcyl-labeled DNA as susbtrate incubated for 1 hr by fluorescence based assay relative to control.

Take `CC(=O)CC(=O)c1c(O)c2c(=O)oc3ccc4ccccc4c3c2oc1=O`: the IC50 was 47.5 µM in test [1] and 13.8 µM in test [2].
Compound `CCCC(C(=O)O)c1c(C)nc2ccc(Cl)cc2c1-c1ccccc1` (centres undefined) returned an MI50 in test [3] of 10 µM. The same compound returned an IC50 in test [4] of 13 µM.
On to `CC(=O)CC(=O)c1c(O)c2c(=O)oc3ccccc3c2oc1=O`, for which the concentration for half-maximal inhibition (IC50) turned out to be 42 µM in test [1] and 85.8 µM in test [2].
In turn, `CC(=O)c1c(O)c2c(=O)oc3ccc(C)cc3c2oc1=O` returned an inhibition in test [5] of 52%. Also, the MI50 in test [3] was > 100 µM. For the same compound, the half-maximal inhibitory concentration (IC50) in test [6] is 56.5 µM; in test [1] it was 6.45 µM; in test [2], 6.75 µM; in test [4] it was > 100 µM.
`Cc1cc(-c2c(O)c3c(=O)oc4ccccc4c3oc2=O)nn1-c1ccccc1`: the IC50 is > 100 µM in test [1] and 51.8 µM in test [2]. The same compound displayed an inhibition in test [7] of 61%.
Compound `Cc1cc(=O)c2c(=O)oc3c4ccccc4oc(=O)c3c2o1` returned an inhibition in test [5] of 56%. Also, the MI50 in test [3] was > 100 µM. Besides, the half-inhibitory concentration (IC50) in test [6] is > 100 µM; in test [1], 14 µM; in test [2] it was 16.8 µM; in test [4], > 100 µM.
`CC(=O)CC(=O)c1c(O)c2c(=O)oc3c4ccccc4ccc3c2oc1=O` gave an inhibition in test [5] of 73%. Besides, in test [3], the MI50 is > 100 µM. Besides, the IC50 in test [6] was 85 µM; in test [1], 11 µM; in test [2] it was 51.2 µM; in test [4], > 100 µM.
`Cc1ccc2oc(=O)c3c(O)cc(=O)oc3c2c1`: in test [5], the inhibition was 55%. Further, the MI50 in test [3] was > 100 µM. The half-maximal inhibitory concentration (IC50) in test [6] is 69 µM; in test [1] it was 9.5 µM; in test [2], 16.5 µM; in test [4] it was > 100 µM.
The compound `O=C(c1ccccc1)c1ccc2c(c1)N=CCC(c1c(O)c3c(=O)oc4ccccc4c3oc1=O)=N2` came in with an inhibition in test [5] of 81%. The MI50 in test [3] was > 100 µM. For the same compound, the 50% inhibitory concentration (IC50) in test [6] was > 100 µM; in test [1] it was 20 µM; in test [2] it was 38.4 µM; in test [4], > 100 µM.
On to `CC(=O)c1c(O)c2c(=O)oc3ccccc3c2oc1=O`, for which the figures for the IC50 in test [1] and in test [2] were 8.5 µM and 26.3 µM, respectively.
`CC(=O)c1c(O)c2c(=O)oc3cc(C)ccc3c2oc1=O` gave a residual activity in test [8] of 63%. Moreover, the concentration for half-maximal inhibition (IC50) in test [1] was 22.4 µM; in test [2] it was > 100 µM.
In the case of `CC(=O)c1c(O)c2c(=O)oc3c(C)cccc3c2oc1=O`, the IC50 in test [1] turned out to be 18.5 µM; in test [2], 25.5 µM.
`O=c1cc(O)c2c(=O)oc3c4ccccc4ccc3c2o1`: the inhibition in test [5] came out at 53%. Moreover, the MI50 in test [3] is > 100 µM. The 50% inhibitory concentration (IC50) was 57 µM in test [6], 7.5 µM in test [1], 24.7 µM in test [2] and > 100 µM in test [4].
For the compound `O=c1cc(O)c2c(=O)oc3ccc4ccccc4c3c2o1`, the IC50 in test [1] worked out at 21.5 µM; in test [2] it was 61.3 µM.
In the case of `Cc1ccc2c(c1)oc(=O)c1c(O)cc(=O)oc12`, the residual activity in test [8] was found to be 89%. Also, the figures for the IC50 in test [1] and in test [2] were 41.5 µM and > 100 µM, respectively.
In the case of `Cc1nnc(C(=O)NC(C)(C)c2nc(C(=O)NCc3ccc(F)cc3)c(O)c(=O)n2C)o1`, the inhibition in test [5] was determined as 100%. Also, the IC50 in test [4] was > 100 µM.
As to `Cc1cccc2c1oc(=O)c1c(O)cc(=O)oc12`, the results for the half-inhibitory concentration (IC50) in test [1] and in test [2] were 24 µM and 29.8 µM, respectively.
With `Cc1ccc2oc(=O)c3cc(C4=Nc5ccc(C(=O)c6ccccc6)cc5N=CC4)c(=O)oc3c2c1`, the IC50 in test [1] is > 100 µM; in test [2] it was 42.9 µM. This compound gave an inhibition in test [7] of 78%.
